Experimental findings from ChEMBL document CHEMBL1125718, “Synthesis and biological evaluation of dipeptidyl and tripeptidyl polyoxin and nikkomycin analogues as anticandidal prodrugs” (1991) are described below.

≈ marks a conversion by molar mass, not a printed value. Some results are limits rather than exact numbers.

Assay [1] relates to Candida albicans. Briefly: Compound was tested for rate of hydrolysis (percent hydrolyzed per 10 min) by cell extract from Candida albicans H-317. In kind it is functional. The gist of the method: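 Antibiotic (0.5 mg in H2O–DMSO 50:50) was mixed with cell extract of C. albicans H-317 (3.75 mg protein/mL) and incubated at 36 °C. Portions were withdrawn every 20 min and analysed directly by TLC and HPLC. Nle-UPOC served as control.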

In assay [2] the test system is Candida albicans. The assay can be described thus: (§1) Compound was tested for percent inhibition of transport of (Leu)2 into Candida albicans H-317. The format is functional. Set-up: concentration or dose not given beside the values. The procedure, abridged: (§2)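 Uptake of labeled dileucine was measured with analogues added at 10-fold the molar concentration of the transport substrate. Samples were taken at 0, 1, 2, 3 and 4 min, collected on prewet 0.45 µm filters and washed twice with cold water. Rate was expressed as nmol peptide per mg dry-weight cells per min.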

For assay [3], the system named is Candida albicans. The assay can be described thus: Compound was tested for percent inhibition of transport of (Met)3 into Candida albicans H-317. On the set-up: concentration or dose not given beside the values.
Assay [4] deals with Candida albicans. Briefly: Compound was tested for its lowest concentration at which growth of 124N5 strain of Candida albicans was clearly inhibited. In kind it is functional.
Assay [5] has as its system Candida albicans. The assay can be described thus: Compound was tested for its lowest concentration at which growth of 124 strain of Candida albicans was clearly inhibited. In kind it is functional.
In assay [6] the test system is Candida albicans. The assay can be described thus: Compound was tested for its lowest concentration at which growth of H-317 strain of Candida albicans was clearly inhibited. In kind it is functional.
The target in assay [7] is Chitin synthase 1 (Candida albicans) (UniProt P23316). Briefly: Compound was tested for its ability to inhibit chitin synthetase using Candida albicans strain H-317. In kind it is functional. The procedure, abridged:
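Mixed membrane fraction from C. albicans H-317 was used as the source of total chitin synthetase. Activity was measured with and without polyoxin compounds as N-acetylglucosamine incorporation into chitin. The value is the concentration giving 50% inhibition.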

Assay [8] concerns Candida albicans. The assay can be described thus: Compound was tested for percent inhibition of transport of (Met)3 into Candida albicans H-317. On the set-up: concentration or dose not given beside the values. This is another data set of the same source.
Assay [9] deals with Candida albicans. The description is as §1. The format is functional. The gist of the method:
as §2

Assay [10] concerns Candida albicans. The assay can be described thus: Compound was tested for percent inhibition of transport of (Met)3 into Candida albicans H-317.

As usually defined, the MIC is the smallest concentration in the dilution series that meets the test's criterion for growth inhibition.

Chain of Chitin synthase 1 (Candida albicans) (P23316 whole entry, looked up): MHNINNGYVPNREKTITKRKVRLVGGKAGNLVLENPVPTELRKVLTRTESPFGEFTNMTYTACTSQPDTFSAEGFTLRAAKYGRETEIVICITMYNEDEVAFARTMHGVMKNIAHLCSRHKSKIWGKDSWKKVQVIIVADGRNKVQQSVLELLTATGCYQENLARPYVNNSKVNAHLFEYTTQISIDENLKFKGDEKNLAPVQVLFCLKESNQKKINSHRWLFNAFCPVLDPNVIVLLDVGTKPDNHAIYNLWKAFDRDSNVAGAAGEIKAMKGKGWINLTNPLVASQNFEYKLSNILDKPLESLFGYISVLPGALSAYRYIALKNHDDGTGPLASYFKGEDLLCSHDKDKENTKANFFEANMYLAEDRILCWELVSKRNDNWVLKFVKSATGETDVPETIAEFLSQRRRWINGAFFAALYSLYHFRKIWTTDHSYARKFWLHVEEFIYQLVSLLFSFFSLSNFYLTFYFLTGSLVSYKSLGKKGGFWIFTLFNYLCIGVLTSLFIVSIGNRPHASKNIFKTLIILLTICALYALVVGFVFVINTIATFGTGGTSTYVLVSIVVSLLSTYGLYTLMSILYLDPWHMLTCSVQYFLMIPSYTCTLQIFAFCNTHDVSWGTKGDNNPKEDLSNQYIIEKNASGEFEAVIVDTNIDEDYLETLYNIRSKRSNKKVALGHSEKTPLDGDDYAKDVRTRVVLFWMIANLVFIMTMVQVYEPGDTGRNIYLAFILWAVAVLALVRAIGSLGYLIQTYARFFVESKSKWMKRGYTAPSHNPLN

The molecule `CC(C)C[C@H](N)C(=O)N[C@H](C(=O)N[C@H](C(=O)O)[C@H]1OC(n2cc(C=O)nc2O)[C@H](O)[C@@H]1O)[C@H](C)[C@H](O)c1ccc(O)cn1` (stereo partly specified) displayed a Hydrolysis in [1] of 33. Further, the Transport inhibition in assay [2] was 0%; in assay [3], 22%. The minimal inhibitory concentration (MIC) in [4] is 333 µg/mL (≈ 547 µM); in assay [5] it was 83 µg/mL (≈ 136 µM); in assay [6] it was 166 µg/mL (≈ 273 µM). In assay [7], the ID50 came to 30 µg/mL (≈ 49.3 µM).
With `NC(Cc1cccc(F)c1)C(=O)O` (racemic) [M-FLUOROPHENYLALANINE], the minimal inhibitory concentration (MIC) in assay [4], in assay [5] and in assay [6] was above 1000 µg/mL each time.
Regarding `C[C@@H]([C@H](N)C(=O)N[C@H](C(=O)O)[C@H]1O[C@@H](n2ccc(=O)[nH]c2=O)[C@H](O)[C@@H]1O)[C@H](O)c1ccc(O)cn1` [NIKKOMYCIN], in assay [1], the Hydrolysis was determined as 0. The Transport inhibition in assay [2] is given as 80%; in assay [8] it was 20%. The minimal inhibitory concentration (MIC) is 666 µg/mL (≈ 1340 µM) in assay [4], 10 µg/mL (≈ 20.2 µM) in assay [5] and 20 µg/mL (≈ 40.4 µM) in assay [6]. The same molecule registered an ID50 in [7] of 0.3 µg/mL (≈ 0.606 µM).
As to `CCCCCCCC(=O)NCCCC[C@H](N)C(=O)N[C@H](C(=O)O)[C@H]1O[C@@H](n2ccc(=O)[nH]c2=O)[C@H](O)[C@@H]1O`, in assay [1], the Hydrolysis is 0. In addition, the MIC in assay [4] is above 666 µg/mL; in assay [5], 666 µg/mL (≈ 1230 µM); in assay [6] it was above 666 µg/mL. In addition, the Transport inhibition in assay [9] is listed as 50%; in assay [10], 10%. The ID50 in [7] amounted to 0.5 µg/mL (≈ 0.923 µM).
`COC(=O)/C=C/C(=O)NC[C@H](N)C(=O)N[C@H](C(=O)O)[C@H]1O[C@@H](n2ccc(=O)[nH]c2=O)[C@H](O)[C@@H]1O`: the Hydrolysis in [1] was found to be 0. For the same molecule, the Transport inhibition in [2] was 7%; in assay [3], 0%. Also, the minimal inhibitory concentration (MIC) turned out to be 1000 µg/mL (≈ 2060 µM) in [4], 500 µg/mL (≈ 1030 µM) in [5] and 250 µg/mL (≈ 515 µM) in assay [6]. The molecule also had an ID50 in [7] of 100 µg/mL (≈ 206 µM).
With `CCCCCCCC(=O)NCCCC[C@H](NC(=O)[C@@H](N)CC(C)C)C(=O)N[C@H](C(=O)O)[C@H]1OC(n2ccc(=O)[nH]c2=O)[C@H](O)[C@@H]1O` (stereo partly specified), in [1], the Hydrolysis was 0. The values for the Transport inhibition in [2] and in [3] were 0% and 32%, respectively. In addition, the minimum inhibitory concentration (MIC) in assay [4], in [5] and in assay [6] was above 666 µg/mL throughout. The ID50 in assay [7] was 50 µg/mL (≈ 76.4 µM).
`CCCCCCCC(=O)NCCCC[C@H](NC(=O)[C@@H](N)CCCCNC(=O)CCCCCCC)C(=O)N[C@H](C(=O)O)[C@H]1OC(n2ccc(=O)[nH]c2=O)[C@H](O)[C@@H]1O` (stereo partly specified): in [1], the Hydrolysis is recorded as 0. Besides, the results for the Transport inhibition in assay [2] and in [3] were 60% and 56%, respectively. Also, the minimal inhibitory concentration (MIC) in [4], in assay [5] and in [6] was above 666 µg/mL throughout. Besides, the ID50 in assay [7] came out at 80 µg/mL (≈ 101 µM).
`CC(C)C[C@H](N)C(=O)N[C@H](C(=O)N[C@H](C(=O)O)[C@H]1OC(n2cc(CO)c(=O)[nH]c2=O)[C@H](O)[C@@H]1O)[C@H](O)[C@@H](O)COC(N)=O` (stereo partly specified) yielded a Hydrolysis in assay [1] of 5. Also, the Transport inhibition in assay [2] was determined as 0%; in assay [8], 27%. In addition, the minimum inhibitory concentration (MIC) in assay [4] amounted to 666 µg/mL (≈ 1070 µM); in assay [5], 333 µg/mL (≈ 537 µM); in assay [6], 333 µg/mL (≈ 537 µM). The molecule further came in with an ID50 in [7] of 20 µg/mL (≈ 32.2 µM).
Take `NCCOC[C@H](N)C(=O)N[C@H](C(=O)O)[C@H]1O[C@@H](n2ccc(=O)[nH]c2=O)[C@H](O)[C@@H]1O`: the Hydrolysis in [1] is on record as 0. The results for the Transport inhibition in [2] and in [8] were 58% and 0%, respectively. Also, the MIC in assay [4], in assay [5] and in [6] was above 1000 µg/mL throughout. In addition, the ID50 in assay [7] stood at 100 µg/mL (≈ 240 µM).
With `C[C@@H]([C@H](N)C(=O)N[C@H](C(=O)O)[C@H]1O[C@@H](n2cc(C=O)nc2O)[C@H](O)[C@@H]1O)[C@H](O)c1ccc(O)cn1`, the Hydrolysis in [1] was determined as 0. The Transport inhibition in assay [2] was determined as 90%; in [3] it was 30%. Moreover, the values for the MIC in assay [4], in assay [5] and in assay [6] were 333 µg/mL (≈ 672 µM), 2.5 µg/mL (≈ 5.05 µM) and 5 µg/mL (≈ 10.1 µM), respectively. The ID50 in [7] amounted to 0.1 µg/mL (≈ 0.202 µM).
In turn, `CC(C)C[C@H](N)C(=O)N[C@H](C(=O)N[C@H](C(=O)O)[C@H]1OC(n2ccc(=O)[nH]c2=O)[C@H](O)[C@@H]1O)[C@H](C)[C@H](O)c1ccc(O)cn1` (stereo partly specified) showed a Hydrolysis in assay [1] of 33. The Transport inhibition in assay [2] was found to be 0%; in [8], 28%. Moreover, the MIC in [4] was above 666 µg/mL; in assay [5] it was 666 µg/mL (≈ 1090 µM); in assay [6], above 666 µg/mL. In addition, the ID50 in assay [7] came to 100 µg/mL (≈ 164 µM).
For `NC(=O)OC[C@H](O)[C@@H](O)[C@H](N)C(=O)N[C@H](C(=O)O)[C@H]1O[C@@H](n2cc(CO)c(=O)[nH]c2=O)[C@H](O)[C@@H]1O` [POLYOXIN B], the Transport inhibition in assay [2] and in assay [8] was 0% each time. The MIC turned out to be 166 µg/mL (≈ 327 µM) in assay [4], 20 µg/mL (≈ 39.4 µM) in assay [5] and 40 µg/mL (≈ 78.8 µM) in assay [6]. This molecule came in with an ID50 in [7] of 0.8 µg/mL (≈ 1.58 µM).
On to `N[C@@H](Cc1cccc(F)c1)C(=O)N[C@H](C(=O)O)[C@H]1O[C@@H](n2ccc(=O)[nH]c2=O)[C@H](O)[C@@H]1O`, for which the Hydrolysis in [1] came to 33. Also, the Transport inhibition in assay [2] came out at 6%; in assay [8], 0%. The MIC in assay [4], in [5] and in assay [6] was above 1000 µg/mL throughout. The molecule further registered an ID50 in assay [7] of 2 µg/mL (≈ 4.42 µM).
